According to PMC8247328 (British Journal of Clinical Pharmacology, 2020):
Where a SMILES comes first, the peptide text is derived from it. [ ]: non-standard residue; d: D form.

Assays:
[1] = tested on: mitochondrial function in calf muscle; test: Dynamic 31P-MRS of calf skeletal muscle; type: in vivo, human
Summary of the method: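 Calf muscle was scanned by dynamic 31P-MRS at 7 T with a surface coil and an MRI-compatible pedal ergometer, before, during and after exercise (pulse-acquire, 2-s resolution, flip 45°, 1 average). Pi, PCr and ATP peaks were integrated. τPCr came from a monoexponential fit, and pH from the PCr–Pi frequency difference. Scans were repeated after a 10-min break if end-exercise pH was <6.8. Outliers deviating >5% (up to 10%) were removed. Timing: screening and day 7 (Part 1), day −1 and day 27 (Part 2), 1.5 h post-dose. Analysis was ANCOVA; the posthoc split used the pre-dose median.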

[2] = tested on: patients with early stage HD; test: Motor assessments and UHDRS; type: in vivo, human; conditions: Part 2; 25 mg s.c. once daily 28 d
Summary of the method: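 In Part 2 only, motor and neurocognitive tests were run at the start and 1.5 h after the final subcutaneous dose on day 28. Each parameter was analysed by mixed-model ANCOVA with treatment as fixed factor and baseline as covariate, with no multiplicity adjustment.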

[3] = tested on: PBMCs; type: cell-based, human; conditions: Part 2; 25 mg s.c. once daily; after 27 days
[4] = tested on: SN4741 cells; conditions: cultured SN4741 cells exposed to MPTP; cited from earlier work
[5] = tested on: MPTP‐treated mice; conditions: cited from earlier work
[6] = tested on: mitochondrial function in the visual cortex; test: 31P-MRS of the visual cortex before, during and after visual stimulation; type: in vivo, human; conditions: Part 2, 25 mg s.c. once daily 28 d
Summary of the method: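 At 3 T, a 6-cm 31P transmit/receive surface coil was placed over the visual cortex, positioned using a 10-mm water sphere on 1H images. Adiabatic pulse-acquire (TR 2 s, flip 90°) FIDs were collected for 4 min at rest (128 averages), 8 min during visual activation (256) and 8 min after (256). Time-domain fitting with prior knowledge gave PCr/ATP, Pi/PCr, Pi/ATP and pH. Scans ran on day −1 and 1.5 h post-dose on day 27; mixed-model ANCOVA used baseline as covariate.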

[7] = tested on: rats; conditions: ischaemia/reperfusion, single dose of 4 mg/kg; cited from earlier work
[8] = Part 2, 25 mg s.c. once daily 28 d, ANCOVA
[9] = Part 2, 25 mg s.c. once daily 28 d, n=11, day 27

N=C(N)NCCC[C@@H](NC(=O)[C@@H](N)Cc1ccccc1)C(=O)N[C@@H](Cc1ccccc1)C(=O)N[C@@H](CCCCN)C(N)=O [SBT‐020, H‐Phe‐D‐Arg‐Phe‐Lys‐NH2] (H-F[dR]FK-NH2)
PCr/pi resting phase 31P‐MRS scan, LS mean ([1]; Part 1, 25 mg s.c. once daily 7 d, n=6, day 7): 11.2289 | τPCr with 31P‐MRS, LS mean ([1]; Part 1, 25 mg s.c. once daily 7 d, n=6, day 7, 1.5 h post dose): 39.8743 s | Mean τPCr after 7 days of treatment ([1]; Part 1, 5‐mg cohort, baseline mean 41.9): 42.5 s | Mean τPCr after 7 days of treatment ([1]; Part 1, 15‐mg cohort, baseline mean 40.0): 43.1 s | Mean τPCr after 7 days of treatment ([1]; Part 1, 25‐g cohort (so in the source), baseline mean 39.2): 38.8 s | Effect on τPCr, ∆Ψm and percentage of dysfunctional PBMCs ([1]; Part 1, after 7 days of treatment, 5, 15, 25 mg): No overall or dose‐related effects | PCr/ATP resting phase 31P‐MRS scan, contrast vs placebo (95% CI) [1, 8]: −.07 (−0.3, 0.2) P = .54 | PCr/pi resting phase 31P‐MRS scan, contrast vs placebo (95% CI) [1, 8]: 0.1 (−2.0, 2.1) P = .94 | τPCr with 31P‐MRS, contrast vs placebo (95% CI) [1, 8]: 2.8 (−9.3, 15.0) P = .63 sec | PCr/ATP resting phase 31P‐MRS scan, LS mean [1, 9]: 3.7 | PCr/pi resting phase 31P‐MRS scan, LS mean [1, 9]: 10.2 | τPCr with 31P‐MRS, LS mean ([1]; Part 2, 25 mg s.c. once daily 28 d, n=11, day 27, 1.5 h post dose): 40.8 s | Change of τPCr, posthoc ([1]; Part 2, active, high mitochondrial function group (τPCr of < 42.4 s)): did not decrease | Effect on τPCr, ∆Ψm and percentage of dysfunctional PBMCs ([1]; Part 2, after 28 days of treatment, 25 mg): No overall effects | Effect on motor function [2]: no effect | Effect on ∆Ψm values and half maximal inhibitory concentration values for carvedilol and verapamil [3]: no effect | Cell viability and apoptosis [4]: improved cell viability and reduced apoptosis | Attenuation of MPTP‐induced dopamine depletion ([5]; MPTP‐treated mice, single dose of 4 mg/kg): 40% | Neuroprotection in the striatum ([5]; acute MPTP model, peripheral administration at 5 mg/kg, ref not given): sufficient to achieve neuroprotection | Effect in MPTP‐induced mouse model of Parkinson's disease ([5]; given systemically): effective in attenuating injury and improving neurotransmitter release | Effect on brain mitochondrial function compared to placebo [6]: No overall statistically significant effect | PCr/ATP after visual stimulation (central 31P‐MRS), contrast vs placebo (95% CI) ([6]; ANCOVA): −0.02 (−0.1, 0.05) P = .57 | Pi/ATP after visual stimulation (central 31P‐MRS), contrast vs placebo (95% CI) ([6]; ANCOVA): 0.0073 (−0.0270, 0.0415) P = .6613 | Pi/ATP before visual stimulation (central 31P‐MRS), contrast vs placebo (95% CI) ([6]; ANCOVA): −0.002 (−0.02, 0.02) P = .80 | Pi/ATP during visual stimulation (central 31P‐MRS), contrast vs placebo (95% CI) ([6]; ANCOVA): −0.004 (−0.02, 0.01) P = .57 | Pi/PCr after visual stimulation (central 31P‐MRS), contrast vs placebo (95% CI) ([6]; ANCOVA): 0.02 (−0.02, 0.06) P = .32 | Pi/PCr before visual stimulation (central 31P‐MRS), contrast vs placebo (95% CI) ([6]; ANCOVA): 0.0007 (−0.02, 0.02) P = .93 | Pi/PCr during visual stimulation (central 31P‐MRS), contrast vs placebo (95% CI) ([6]; ANCOVA): 0.004 (−0.03, 0.03) P = .81 | PCr/ATP after visual stimulation (central 31P‐MRS), LS mean ([6]; n=11, day 27): 0.9 | PCr/ATP before visual stimulation (central 31P‐MRS), LS mean ([6]; n=11, day 27): 0.8 | PCr/ATP during visual stimulation (central 31P‐MRS), LS mean ([6]; n=11, day 27): 0.8 | PCr/ATP during‐after visual stimulation (central 31P‐MRS), LS mean ([6]; n=11, day 27): −0.05 | PCr/ATP during‐before visual stimulation (central 31P‐MRS), LS mean ([6]; n=11, day 27): −0.03 | Pi/ATP after visual stimulation (central 31P‐MRS), LS mean ([6]; n=11, day 27): 0.2 | Pi/ATP before visual stimulation (central 31P‐MRS), LS mean ([6]; n=11, day 27): 0.2 | Pi/ATP during visual stimulation (central 31P‐MRS), LS mean ([6]; n=11, day 27): 0.2 | Pi/ATP during‐after visual stimulation (central 31P‐MRS), LS mean ([6]; n=11, day 27): −0.02 | Pi/ATP during‐before visual stimulation (central 31P‐MRS), LS mean ([6]; n=11, day 27): −0.01 | Pi/PCr after visual stimulation (central 31P‐MRS), LS mean ([6]; n=11, day 27): 0.2 | Pi/PCr before visual stimulation (central 31P‐MRS), LS mean ([6]; n=11, day 27): 0.2 | Pi/PCr during visual stimulation (central 31P‐MRS), LS mean ([6]; n=11, day 27): 0.2 | Pi/PCr during‐after visual stimulation (central 31P‐MRS), LS mean ([6]; n=11, day 27): −0.005 | Pi/PCr during‐before visual stimulation (central 31P‐MRS), LS mean ([6]; n=11, day 27): −0.006 | Infarct size and myocardial lipid peroxidation [7]: significantly reduced
